{
  "source": "ChEMBL document CHEMBL1136217",
  "about": "“Mapping the kinase domain of Janus Kinase 3” (Bioorg Med Chem Lett, 2003)",
  "key": {"CTLL [1]": {"system": "CTLL", "experiment": "Inhibitory activity against IL-2 induced proliferation in mouse CTLL cells", "format": "functional, cell-based", "method_in_brief": "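Murine CTLL cells were seeded at 2 × 10^4 per well without IL-2 for 6 h. At time zero, recombinant human IL-2 (10 U/mL) and inhibitor in DMSO (0.5% final) were added. [3H]-thymidine (1 µCi/well) was added at 18 h, and cells were harvested at 24 h. Proliferation was read as incorporated radioactivity by scintillation counting.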"}, "T-cell [2]": {"system": "T-cell", "experiment": "Inhibitory activity against IL-2 induced proliferation in human T-cells", "format": "functional, cell-based"}, "[3]": {"molecular_target": "T1, Tyrosine-protein kinase JAK3 (Homo sapiens, UniProt P52333)", "T1 sequence (P52333 whole entry)": "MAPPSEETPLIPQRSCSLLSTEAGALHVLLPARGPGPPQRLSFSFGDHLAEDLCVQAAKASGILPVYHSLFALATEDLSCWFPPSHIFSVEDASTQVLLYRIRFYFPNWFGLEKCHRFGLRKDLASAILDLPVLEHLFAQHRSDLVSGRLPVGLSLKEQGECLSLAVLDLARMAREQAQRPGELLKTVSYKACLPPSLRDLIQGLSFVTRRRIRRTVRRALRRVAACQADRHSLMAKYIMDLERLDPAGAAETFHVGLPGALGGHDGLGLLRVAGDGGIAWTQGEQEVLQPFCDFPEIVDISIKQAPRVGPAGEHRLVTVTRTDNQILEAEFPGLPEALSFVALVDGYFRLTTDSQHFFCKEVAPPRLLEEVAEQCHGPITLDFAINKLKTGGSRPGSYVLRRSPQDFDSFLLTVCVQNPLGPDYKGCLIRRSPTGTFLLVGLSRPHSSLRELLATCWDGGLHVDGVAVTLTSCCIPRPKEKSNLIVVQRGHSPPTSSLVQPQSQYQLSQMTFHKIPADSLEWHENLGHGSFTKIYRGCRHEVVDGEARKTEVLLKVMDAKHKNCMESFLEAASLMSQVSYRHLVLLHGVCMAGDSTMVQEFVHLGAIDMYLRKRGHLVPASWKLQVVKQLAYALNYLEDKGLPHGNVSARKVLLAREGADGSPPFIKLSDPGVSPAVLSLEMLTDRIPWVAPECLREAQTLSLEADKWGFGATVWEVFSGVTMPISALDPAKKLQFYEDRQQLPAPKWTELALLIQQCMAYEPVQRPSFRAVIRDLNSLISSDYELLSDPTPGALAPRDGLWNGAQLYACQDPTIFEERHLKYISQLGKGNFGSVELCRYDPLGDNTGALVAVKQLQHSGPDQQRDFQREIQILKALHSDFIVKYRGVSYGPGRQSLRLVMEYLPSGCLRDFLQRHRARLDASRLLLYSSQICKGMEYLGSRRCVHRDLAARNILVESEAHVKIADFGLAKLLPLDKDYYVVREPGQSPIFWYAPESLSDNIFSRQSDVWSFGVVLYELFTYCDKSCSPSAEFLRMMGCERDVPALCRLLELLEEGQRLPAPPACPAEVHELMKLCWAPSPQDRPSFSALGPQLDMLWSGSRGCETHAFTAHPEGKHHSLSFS", "experiment": "Inhibitory activity against Janus Kinase 3 protein tyrosine kinase."}, "[4]": {"experiment": "Terminal T1/2 following ip administration at 1 mg/kg", "format": "ADME, organism-based", "design": "dose 1 mg/kg, route intraperitoneal", "settings": "in vivo"}, "[5]": {"experiment": "Area under curve (AUC) following ip administration at 1 mg/kg", "format": "ADME, organism-based", "design": "dose 1 mg/kg, route intraperitoneal", "settings": "in vivo"}, "[6]": {"experiment": "Cp max following ip administration at 1 mg/kg", "format": "ADME, organism-based", "design": "dose 1 mg/kg, route intraperitoneal", "settings": "plasma, read-out: Cp max"}, "[7]": {"experiment": "T max following ip administration at 1 mg/kg", "format": "ADME, organism-based", "design": "dose 1 mg/kg, route intraperitoneal", "settings": "in vivo"}, "[8]": {"molecular_target": "Tyrosine-protein kinase JAK3 (Mus musculus) (UniProt Q62137)", "sequence (Q62137 whole entry, looked up)": "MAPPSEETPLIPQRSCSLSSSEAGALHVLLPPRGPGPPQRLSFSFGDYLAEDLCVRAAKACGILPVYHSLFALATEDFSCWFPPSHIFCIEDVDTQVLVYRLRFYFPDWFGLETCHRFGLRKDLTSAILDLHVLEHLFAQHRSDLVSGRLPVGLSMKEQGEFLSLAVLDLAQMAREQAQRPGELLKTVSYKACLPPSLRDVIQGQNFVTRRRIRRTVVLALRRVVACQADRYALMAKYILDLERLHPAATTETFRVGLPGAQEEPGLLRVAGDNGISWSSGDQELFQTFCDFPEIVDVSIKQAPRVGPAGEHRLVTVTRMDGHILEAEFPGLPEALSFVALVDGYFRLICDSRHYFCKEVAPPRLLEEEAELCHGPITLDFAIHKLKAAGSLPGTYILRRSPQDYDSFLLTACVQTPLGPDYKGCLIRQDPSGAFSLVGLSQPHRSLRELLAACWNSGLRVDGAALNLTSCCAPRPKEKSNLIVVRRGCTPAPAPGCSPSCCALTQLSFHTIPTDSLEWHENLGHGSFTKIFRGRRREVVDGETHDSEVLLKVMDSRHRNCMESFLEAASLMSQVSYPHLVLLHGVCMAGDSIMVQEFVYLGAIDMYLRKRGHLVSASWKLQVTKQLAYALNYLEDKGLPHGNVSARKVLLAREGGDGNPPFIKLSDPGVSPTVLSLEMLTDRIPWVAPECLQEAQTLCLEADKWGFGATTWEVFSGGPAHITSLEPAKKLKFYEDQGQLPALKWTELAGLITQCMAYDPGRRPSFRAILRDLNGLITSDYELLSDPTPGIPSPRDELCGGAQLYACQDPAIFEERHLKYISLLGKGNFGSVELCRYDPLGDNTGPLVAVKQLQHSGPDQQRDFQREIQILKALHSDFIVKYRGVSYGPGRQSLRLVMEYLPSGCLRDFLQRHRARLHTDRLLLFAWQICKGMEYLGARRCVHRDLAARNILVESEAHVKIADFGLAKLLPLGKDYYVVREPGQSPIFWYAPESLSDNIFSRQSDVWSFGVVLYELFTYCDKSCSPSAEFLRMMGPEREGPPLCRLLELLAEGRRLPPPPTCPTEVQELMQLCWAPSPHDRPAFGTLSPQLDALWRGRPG", "settings": "at 3 µM"}, "CTLL [9]": {"system": "CTLL", "experiment": "Inhibitory activity against IL-2 induced proliferation of mouse CTLL cells", "format": "functional, cell-based"}, "T-cell [10]": {"system": "T-cell", "experiment": "Inhibitory activity against IL-2 induced proliferation of human T-cells", "format": "functional, cell-based"}},
  "note": "Activity calls are given as the source filed them. The rule behind the calls is not given here.",
  "data": [
    {"smiles": "O=C1Nc2ncc(-c3cccnc3)cc2/C1=C/c1ccc[nH]1", "values": [
      {"measurement": "IC50", "setting": "CTLL [1]", "result": 2300, "unit": "nM"},
      {"measurement": "IC50", "setting": "T-cell [2]", "result": 2000, "unit": "nM"}
    ]},
    {"smiles": "CN(C)c1ccc(/C=C2\\C(=O)Nc3ccc(C(=O)c4cccs4)cc32)cc1", "values": [
      {"measurement": "IC50", "setting": "[3]", "result": 200, "unit": "nM"}
    ]},
    {"smiles": "O=C1Nc2ccc(C(=O)c3cccs3)cc2/C1=C/c1ccc(F)cc1", "values": [
      {"measurement": "IC50", "setting": "[3]", "result": 4900, "unit": "nM"}
    ]},
    {"smiles": "CC(=O)Nc1ccc(/C=C2\\C(=O)Nc3ccc(C(=O)c4cccs4)cc32)cc1", "values": [
      {"measurement": "IC50", "setting": "[3]", "result": 700, "unit": "nM"}
    ]},
    {"smiles": "CN(C)C(=O)c1ccc2c(c1)/C(=C/c1ccc[nH]1)C(=O)N2", "values": [
      {"measurement": "IC50", "setting": "[3]", "result": 210, "unit": "nM"}
    ]},
    {"smiles": "O=C1Nc2ccc(C(O)c3cccs3)cc2/C1=C/c1ccc[nH]1", "note": "(centres undefined)", "values": [
      {"measurement": "IC50", "setting": "[3]", "result": 190, "unit": "nM"}
    ]},
    {"smiles": "O=C1Nc2ccc(-c3cccnc3)cc2/C1=C/c1ccc[nH]1", "values": [
      {"measurement": "half-life", "setting": "[4]", "result": 3, "unit": "h"},
      {"measurement": "AUC", "setting": "[5]", "result": 7690, "unit": "ng·h/mL"},
      {"measurement": "Cmax", "setting": "[6]", "result": 600, "unit": "ng/mL"},
      {"measurement": "Tmax", "setting": "[7]", "result": 0.5, "unit": "h"}
    ]},
    {"smiles": "O=C1Nc2ccc(C(=O)O)cc2/C1=C/c1ccc[nH]1", "values": [
      {"measurement": "IC50", "setting": "[3]", "result": 213, "unit": "nM"}
    ]},
    {"smiles": "O=C1Nc2ccc(C(=O)c3cccnc3)cc2/C1=C/c1ccc[nH]1", "values": [
      {"measurement": "IC50", "setting": "[3]", "result": 168, "unit": "nM"}
    ]},
    {"smiles": "O=C1Nc2ccc(-c3cccnc3)nc2/C1=C/c1ccc[nH]1", "values": [
      {"measurement": "IC50", "setting": "[3]", "result": 235, "unit": "nM"},
      {"measurement": "inhibition", "setting": "[8]", "result": "Active"},
      {"measurement": "IC50", "setting": "CTLL [9]", "result": 920, "unit": "nM"},
      {"measurement": "IC50", "setting": "T-cell [10]", "result": 700, "unit": "nM"}
    ]},
    {"smiles": "O=C1Nc2cnc(-c3cccnc3)cc2/C1=C/c1ccc[nH]1", "values": [
      {"measurement": "half-life", "setting": "[4]", "result": 3.3, "unit": "h"},
      {"measurement": "AUC", "setting": "[5]", "result": 4580, "unit": "ng·h/mL"},
      {"measurement": "IC50", "setting": "CTLL [9]", "result": 450, "unit": "nM"},
      {"measurement": "Cmax", "setting": "[6]", "result": 700, "unit": "ng/mL"},
      {"measurement": "IC50", "setting": "T-cell [10]", "result": 30, "unit": "nM"},
      {"measurement": "Tmax", "setting": "[7]", "result": 0.5, "unit": "h"}
    ]},
    {"smiles": "O=C1Nc2ccc(NC(=O)c3ccccc3)cc2/C1=C/c1ccc[nH]1", "values": [
      {"measurement": "IC50", "setting": "[3]", "result": 870, "unit": "nM"}
    ]},
    {"smiles": "O=C1Nc2ccc(C(=O)c3cccs3)cc2/C1=C/c1ccc[nH]1", "values": [
      {"measurement": "IC50", "setting": "[3]", "result": 26, "unit": "nM"}
    ]},
    {"smiles": "O=C1Nc2ccc([N+](=O)[O-])cc2/C1=C/c1ccc[nH]1", "values": [
      {"measurement": "IC50", "setting": "[3]", "result": 710, "unit": "nM"}
    ]},
    {"smiles": "O=C1Nc2ccc(C(=O)c3cccs3)cc2/C1=C/C(=O)c1ccc[nH]1", "values": [
      {"measurement": "IC50", "setting": "[3]", "result": 260, "unit": "nM"}
    ]},
    {"smiles": "O=C1Nc2ccc(C(=O)c3cccs3)cc2/C1=C/c1ccccc1", "values": [
      {"measurement": "IC50", "setting": "[3]", "result": 2300, "unit": "nM"}
    ]},
    {"smiles": "CS(=O)(=O)c1ccc(/C=C2\\C(=O)Nc3ccc(C(=O)c4cccs4)cc32)cc1", "values": [
      {"measurement": "IC50", "setting": "[3]", "result": 7100, "unit": "nM"}
    ]}
  ]
}
